How the values were obtained:
Assay type in all cases: functional
[1] = test system: Rattus norvegicus; experiment: Effect on level of high density lipoprotein cholesterol (relative to untreated control) in cholesterol fed-male rats at 76 mg/kg/day
Outline: (§1)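 Male Sprague–Dawley rats (groups of six) fed a cholic acid- and cholesterol-supplemented diet; compound mixed into the diet, given ad libitum for eight days. Lipoproteins were separated by ultracentrifugation, and cholesterol was measured by an enzymatic colorimetric method. Results are % change versus untreated controls, with significance at p < 0.05.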

[2] = test system: Rattus norvegicus; experiment: Effect on level of total cholesterol (relative to untreated control) in cholesterol fed-male rats at 76 mg/kg/day; outline: as §1
[3] = test system: Rattus norvegicus; experiment: Effect on change in body weight gain (relative to untreated control) in cholesterol fed-male rats at 76 mg/kg/day
Outline: (§2)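 Male Sprague–Dawley rats, six per group, on a cholic acid- and cholesterol-supplemented diet. Compounds were mixed into the diet and given ad libitum for eight days. Change in body weight gain is expressed as a percentage of untreated controls. Significance was set at p < 0.05 versus untreated controls.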

[4] = test system: Rattus norvegicus; experiment: Effect on level of triglyceride in (relative to untreated control) in cholesterol fed-male rats at 76 mg/kg/day
Outline: (§3)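 Serum triglycerides were measured in groups of six male Sprague–Dawley rats on a cholic acid/cholesterol-supplemented diet. Compound was dosed in the diet, ad libitum, for eight days. Results are % change relative to untreated controls, with significance at p < 0.05.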

[5] = test system: Rattus norvegicus; experiment: Effect on level of apolipoprotein (Apo) AI (relative to untreated control) in cholesterol fed-male rats at 76 mg/kg/day
Outline: (§4)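 Six male Sprague–Dawley rats per group, fed a cholic acid/cholesterol-supplemented diet, received compound in the diet ad libitum for eight days. Serum Apo A–I was measured by SDS-PAGE or by rat competition ELISA and reported as % change versus untreated controls (p < 0.05). Gemfibrozil was the internal positive control in each study.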

[6] = test system: Rattus norvegicus; experiment: Effect on level of high density lipoprotein cholesterol (relative to untreated control) in cholesterol fed-male rats at 78 mg/kg/day; outline: as §1
[7] = test system: Rattus norvegicus; experiment: Effect on level of total cholesterol (relative to untreated control) in cholesterol fed-male rats at 78 mg/kg/day; outline: as §1
[8] = test system: Rattus norvegicus; experiment: Effect on change in body weight gain (relative to untreated control) in cholesterol fed-male rats at 78 mg/kg/day; outline: as §2
[9] = test system: Rattus norvegicus; experiment: Effect on level of triglyceride in (relative to untreated control) in cholesterol fed-male rats at 78 mg/kg/day
Outline: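 Compound given in diet ad libitum for eight days to groups of six male Sprague–Dawley rats on a cholic acid and cholesterol-supplemented diet. Serum triglycerides expressed as % change relative to untreated controls, with significance at p < 0.05. Gemfibrozil served as internal positive control within each study.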

[10] = test system: Rattus norvegicus; experiment: Effect on level of apolipoprotein (Apo) AI (relative to untreated control) in cholesterol fed-male rats at 78 mg/kg/day; outline: as §4
[11] = test system: Rattus norvegicus; experiment: Effect on level of apolipoprotein (Apo) AI (relative to untreated control) in cholesterol fed-male rats at 38 mg/kg/day; outline: as §4
[12] = test system: Rattus norvegicus; experiment: Effect on level of high density lipoprotein cholesterol (relative to untreated control) in cholesterol fed-male rats at 38 mg/kg/day
Outline: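 Cholic acid/cholesterol-fed male Sprague–Dawley rats (n = 6 per group) were dosed via diet ad libitum for eight days. Lipoproteins were separated by ultracentrifugation and HDL cholesterol was quantified by an enzymatic colorimetric method. Values are % change relative to untreated controls, with significance at p < 0.05. Gemfibrozil was the internal positive control.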

[13] = test system: Rattus norvegicus; experiment: Effect on change in body weight gain (relative to untreated control) in cholesterol fed-male rats at 38 mg/kg/day; outline: as §2
[14] = test system: Rattus norvegicus; experiment: Effect on level of total cholesterol (relative to untreated control) in cholesterol fed-male rats at 38 mg/kg/day; outline: as §1
[15] = test system: Rattus norvegicus; experiment: Effect on level of triglyceride in (relative to untreated control) in cholesterol fed-male rats at 38 mg/kg/day; outline: as §3
[16] = test system: Rattus norvegicus; experiment: Effect on level of high density lipoprotein cholesterol (relative to untreated control) in cholesterol fed-male rats at 62 mg/kg/day; outline: as §1
[17] = test system: Rattus norvegicus; experiment: Effect on change in body weight gain (relative to untreated control) in cholesterol fed-male rats at 62 mg/kg/day; outline: as §2
[18] = test system: Rattus norvegicus; experiment: Effect on level of total cholesterol (relative to untreated control) in cholesterol fed-male rats at 62 mg/kg/day; outline: as §1
[19] = test system: Rattus norvegicus; experiment: Effect on level of triglyceride in (relative to untreated control) in cholesterol fed-male rats at 62 mg/kg/day; outline: as §3
[20] = test system: Rattus norvegicus; experiment: Effect on level of apolipoprotein (Apo) AI (relative to untreated control) in cholesterol fed-male rats at 62 mg/kg/day; outline: as §4

With `Cc1ccc(Cl)cc1N/C(S)=N/[C@@H](C)CO` as the compound, how does the Activity [1] read?
The Activity was 32%.

And the Activity [2]?
Its Activity is 48%.

And the Activity [3]?
Its Activity is 10%.

And the Activity [4]?
Its Activity is 1%.

And the Activity [5]?
The Activity was 20%.

`Cc1ccc(Cl)cc1/N=C(\S)N1CCC(O)C1` (stereo not given) was tested. Which Activity [6] did it give?
Its Activity is 9%.

And the Activity [7]?
The Activity was -5%.

And the Activity [8]?
Its Activity is 2%.

And the Activity [9]?
The Activity was -24%.

What about the Activity [10] of the same compound?
Its Activity is 4%.

Which Activity [11] does the source give for `Cc1ccc(Cl)cc1/N=C(\S)NCC(=O)O` here?
Its Activity is 14%.

What about the Activity [12] of the same compound?
The Activity was 8%.

What about the Activity [13] of the same compound?
Its Activity is 10%.

And the Activity [14]?
Its Activity is 24%.

And the Activity [15]?
The Activity was 4%.

Which Activity [16] does the source give for `Cc1ccc(Cl)cc1N/C(S)=N/C[C@@H](C)O` here?
The Activity was 60%.

What about the Activity [17] of the same compound?
Its Activity is -69%.

And the Activity [18]?
The Activity was -1%.

And the Activity [19]?
Its Activity is -68%.

And the Activity [20]?
Its Activity is 25%.
